From PubChem BioAssay
Hits are enriched below; roughly 2.6% of the tested compounds scored in any of these assays.
Runt-CBFb FRET: Runt domain-CBFb interaction inhibition. Q01196+Q13951. Cerulean-Runt/Venus-CBFb FRET ratio 530/480, 1 h. inhibition, % at 20 µM. actives 0.46% (n = 220,000). AID 1496;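 active = inhibition over about 50% at 20 µM in the single-dose screen, limit read from the data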;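 also: 0% = DMSO wells and 100% = excess unlabeled CBFb competitor control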
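Measured by: fluorescence energy transfer, 422 nm excitation, 530/480 nm emission; test system: Cerulean-tagged RUNX1 Runt domain (FRET donor) fusion protein; buffer or medium: Tris pH 7.5 buffer with BSA; compound: one dose, 20 µM compound, 1% DMSO; times: two 1 h room-temperature incubations shielded from light; benchmarks: unlabeled CBFb 5 µM, positive control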
IMP-1 inh-1: inhibitors of Pseudomonas aeruginosa IMP-1 metallo-beta-lactamase. purified IMP-1, nitrocefin hydrolysis, epi-absorbance fluorescence. inhibition, % at 5.6 µM. actives 0.45% (n = 290,000);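 active = inhibition above the mean plus 3 SD of all compounds in the same screening run, cut at about 4.5% in these data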;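 also: 0% = IMP-1 with DMSO and 100% = DMSO wells lacking enzyme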
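Material – recombinant IMP-1 enzyme, purified · Amount – IMP-1 0.2 nM before substrate addition · Medium – HEPES buffer pH 7.1 with ZnSO4 and Brij 35 · Timing – 25 °C, 15 min preincubation, 25 min reaction · Measured by – plate fluorescence quenching by hydrolysis product, ex 480/em 530 nm · Read-out – percent enzyme inhibition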
Runt-SMMHC FRET: Runt domain-CBFb-SMMHC interaction inhibition | actives 0.74% (n = 220,000) | Q01196+Q13951 | inhibition, % at 20 µM | Cerulean-Runt/Venus-CBFb-SMMHC FRET ratio 530/480, 1 h;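 active = mean inhibition across duplicate retests at 20 µM reaching about 50%, limit read from the data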;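 also: 0% = DMSO wells and 100% = wells with excess untagged CBFb-SMMHC; inhibitors lower the FRET ratio by blocking Runt binding to CBFb-SMMHC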
VIM-2 inhibitor: blocks Pseudomonas aeruginosa VIM-2 metallo-beta-lactamase; purified VIM-2, nitrocefin hydrolysis, epi-absorbance fluorescence; inhibition, % at 5.6 µM; actives 0.89% (n = 290,000); AID 1527;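 active = inhibition above the mean of all tested compounds plus 3 SD, cutoff set per screening run, cut at about 7.5% in these data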;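 also: red hydrolysis product quenches plate fluorescence so inhibitors raise well fluorescence; 0% = enzyme with DMSO and 100% = DMSO without enzyme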
RanGTP-Impb inh: inhibitors of RanGTP-importin-beta interaction, primary screen, biochemical, FRET, CFP-Ran, YFP-importin-beta, homogeneous; cell-free CFP-Ran/YFP-importin-beta FRET ratio; inhibition, % (test concentration not listed); actives 1.1% (n = 300,000);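 active = more than half of the replicate wells show a fall in the fluorescence ratio signal beyond about 16%, limit read from the data, passing the limit was not always enough; inconclusive = exactly half of the replicate wells pass the set limit; inactive = fewer than half of replicates pass the limit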;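 also: 0% = DMSO wells and 100% = Ran loaded with GDP instead of GTP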
IMP-1 inh-2: blocks IMP-1 metallo-beta-lactamase in VIM-2 selectivity screen. shares compounds with VIM-2 inhibitor. purified IMP-1, nitrocefin hydrolysis, epi-absorbance fluorescence. 1,300 tested, under 10 active. inhibition, % at 5.6 µM; call rule not given here;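 also: 0% = enzyme with vehicle and 100% = vehicle without enzyme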
VIM-2 FRET inh: VIM-2 FRET inhibition, artifact counter-screen; inhibition, % at 5.6 µM; AID 1857; shares compounds with VIM-2 inhibitor; purified VIM-2, CCF2 FRET substrate hydrolysis; actives 23% (n = 1,300);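 active = inhibition above the mean of all tested compounds plus 3 SD, cut at about 19% in these data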;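 also: 0% = VIM-2 plus DMSO and 100% = no enzyme wells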
TEM-1 inh: selectivity counter-screen for VIM-2 inhibitors: E. coli TEM-1 inhibitors; inhibition, % at 5.6 µM; actives 3% (n = 1,300); AID 1866; shares compounds with VIM-2 inhibitor; Purified TEM-1, nitrocefin hydrolysis, epi-absorbance fluorescence;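 active = inhibition above that campaign's mean inhibition plus 3 SD, cut at about 0.46% in these data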;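 also: 0% = TEM-1 with DMSO and 100% = TEM-1 with 100 µM potassium clavulanate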
Target sequence (P62593 whole entry, looked up): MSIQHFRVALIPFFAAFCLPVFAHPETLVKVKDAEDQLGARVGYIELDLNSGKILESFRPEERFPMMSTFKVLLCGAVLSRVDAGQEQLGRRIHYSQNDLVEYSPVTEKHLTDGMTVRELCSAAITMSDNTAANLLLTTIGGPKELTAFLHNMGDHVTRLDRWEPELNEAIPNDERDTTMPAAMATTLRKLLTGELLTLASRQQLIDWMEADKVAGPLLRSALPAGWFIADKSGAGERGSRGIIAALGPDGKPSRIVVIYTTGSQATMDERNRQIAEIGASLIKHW
VIM-2 confirm 2: confirmation of P. aeruginosa VIM-2 metallo-beta-lactamase inhibitors; shares compounds with VIM-2 inhibitor; purified VIM-2, nitrocefin hydrolysis, epi-absorbance; inhibition, % at 5.6 µM; actives 96% (n = 1,300);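 active = inhibition of the VIM-2 beta-lactamase enzyme above about 11% from the earlier first-round screen, limit read from the data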;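 also: 0% = VIM-2 with DMSO and 100% = buffer wells without enzyme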
* = called active by the depositor; ? = inconclusive; / = not tested or not shown.

SMILES	Runt-CBFb FRET	IMP-1 inh-1	Runt-SMMHC FRET	VIM-2 inhibitor	RanGTP-Impb inh	IMP-1 inh-2	VIM-2 FRET inh	TEM-1 inh	VIM-2 confirm 2
OCCC1CN(CC2CC2)CCN1Cc1ccc(F)c(F)c1 (stereo not given)	/	-1	/	-1	-2	/	/	/	/
S=c1[nH]nc(-c2ccccc2)n1CC1CCCO1 (stereo not given)	6	-7	10	30*	2	-3	48*	-6	32*
CCCCCCn1c(-c2cccs2)n[nH]c1=S	2	-3	15	72*	-1	-5	83*	-11	76*
COc1ccc(N(C(C)=O)S(=O)(=O)c2cc(OC)ccc2OC)cc1	27	-2	4	0	6	/	/	/	/
COc1ccc(-c2ccc(-c3nc4ccc(C)cn4c3NC3CCCCC3)cc2OC)cc1	/	/	/	/	1	/	/	/	/
Cc1cc(-c2ccc(/C=N/n3cnnc3)o2)c(C)c([N+](=O)[O-])c1	/	-2	/	87*	2	-3	5	-8	91*
O=C(c1cc(COc2ccc(F)c(F)c2)on1)N1CCN(C/C=C/c2ccccc2)CC1	/	-1	/	-3	5	/	/	/	/
COc1cc2[nH]c3c(Cl)ncnc3c2cc1OC	-1	-2	0	-2	1	/	/	/	/
CC(=O)N1CCc2c(sc(NC(=O)Cc3ccccc3)c2C(N)=O)C1	/	1	/	-2	5	/	/	/	/
C=CCOc1ccc2ccccc2c1CNn1c(C)n[nH]c1=S	/	-2	/	17*	3	-4	33*	-6	20*
Cc1cc(OCc2cc(C(=O)N(Cc3nccn3C)C(C)C)no2)cc(C)c1Cl	/	-4	/	-3	-2	/	/	/	/
Cc1c(OC(C)C(=O)NCc2ccncc2)ccc2c3c(c(=O)oc12)CCCC3 (stereo not given)	/	-2	/	51*	0	-3	17	-11	62*
CCOC(=O)C(C)Sc1nc(-c2ccccn2)ncc1OC (stereo not given)	2	-4	2	35*	1	-3	-20	-6	43*
Cc1c(C)c2ccc(OCC(=O)N[C@@H](Cc3ccccc3)C(=O)O)cc2oc1=O	/	-4	/	-4	5	/	/	/	/
Cc1cc(OCC(=O)NCCCn2ccnc2)c2c(C)cc(=O)oc2c1	/	-2	/	28*	3	-4	-3	-5	36*
Cc1cnc(C(=O)NNC(=O)c2ccc(Br)cc2)cn1	/	/	/	/	-1	/	/	/	/
CC1CCCN(c2sc(S(C)(=O)=O)nc2S(=O)(=O)c2ccc(Cl)cc2)C1 (stereo not given)	/	-2	/	-1	5	/	/	/	/
CC1(C)Cc2c(C#N)c(SCC(=O)c3ccccc3)nc(N3CCOCC3)c2CS1	10	-2	-2	-3	2	/	/	/	/
CCCc1nn(C)c2c(=O)[nH]c(-c3cc(S(=O)(=O)N4CCN(C)CC4)ccc3OCC)nc12	/	-2	/	17*	3	-3	4	-7	26*
c1cn(CCCNc2ncnc3sc4c(c23)CCC4)cn1	1	-2	-4	28*	7	-3	-10	-8	56*
COCCN1Cc2cccc(C(=O)Nc3ccc(S(=O)(=O)N4CCCCCC4)cc3)c2C1=O	-1	2	-6	1	0	/	/	/	/
CC(=O)Nc1ccc(S(=O)(=O)Nc2ccccc2C(=O)N2CCCCCC2)cc1	/	-1	/	-4	2	/	/	/	/
Cc1c(OCC(=O)NCc2ccccn2)ccc2c3c(c(=O)oc12)CCCC3	/	-1	/	17*	2	-2	-3	-18	26*
COc1ccc(Oc2nc(-c3ccccn3)ncc2OC)cc1	1	-5	4	16*	-1	-4	-24	-5	25*
COc1ccc(OC)c(/C=N/NC(=O)CC2C(=O)NN=C2C)c1 (stereo not given)	2	-1	0	29*	-1	-3	63*	-5	46*
SMILES	Runt-CBFb FRET	IMP-1 inh-1	Runt-SMMHC FRET	VIM-2 inhibitor	RanGTP-Impb inh	IMP-1 inh-2	VIM-2 FRET inh	TEM-1 inh	VIM-2 confirm 2
COc1ccc(Nc2nc(N3CCCC3)c3ccccc3n2)cc1	2	-3	2	19*	2	-2	-7	-4	35*
COc1cc(/C=N/N(C)C2=NS(=O)(=O)c3ccccc32)cc(OC)c1OC	/	-2	/	32*	6	-3	-2	-11	35*
CCN1CCN(C(=O)c2cc3c(=O)n(C)c4ccccc4c3n2C)CC1	0	-3	1	17*	4	-3	4	-6	22*
CC(=O)c1c(C)n(-c2ccc(Cl)cc2)c2ccc(O)cc12	/	-1	/	14*	0	-2	24*	-4	16*
COc1ccccc1C(=O)NCCCN1CCCC1=O	0	0	-6	2	2	/	/	/	/
CN1CCN(c2ccc(NC(=O)c3cc4ccccc4o3)cc2)CC1	/	-3	/	40*	?	-2	-2	-3	55*
CCCCc1ccc(NC(=S)N2CCCC2)cc1	/	-2	/	-5	/	/	/	/	/
COCCCNC(=O)c1c(N)n(/N=C/c2cccnc2)c2nc3ccccc3nc12	9	-4	24	3	8	/	/	/	/
Cc1ccc2nc(/C(C#N)=C/c3ccccc3C(=O)O)[nH]c2c1	/	-2	/	-2	8	/	/	/	/
NC(=S)NNc1cccc2cccnc12	19	-3	14	18*	?	-5	-15	-10	15*
COc1ccc2cc(CN(Cc3ccco3)C(=S)NCC3CCCO3)c(=O)[nH]c2c1 (stereo not given)	/	-1	/	-3	1	/	/	/	/
O=[N+]([O-])c1cc(-c2ccc(/C=N/n3cnnc3)o2)ccc1Cl	/	0	/	44*	0	-3	5	-5	58*
CC1CN(S(=O)(=O)c2cccc(C(=O)Nc3ccc(S(=O)(=O)NC4=NCCCCC4)cc3)c2)CC(C)O1 (stereo not given)	/	/	/	/	-2	/	/	/	/
CCCc1cc(=O)oc2cc(C)cc(OCC(=O)NCc3ccccn3)c12	/	-1	/	-2	0	/	/	/	/
COC(=O)C1=C(C)N(C)C(C)=C(C(=O)OC)C1c1ccsc1	-2	-1	0	-3	2	/	/	/	/
CCN(CC)CCNC(=O)c1cc2c(=O)n(C)c3ccccc3c2s1	/	-2	/	18*	8	-2	8	-6	26*
COc1ccccc1C1(O)C(=O)Nc2ccc(C)cc21 (stereo not given)	/	-2	/	0	2	/	/	/	/
Cc1ccc2nc(C)c(C)nc2c1N	3	0	3	20*	-3	-3	-5	-6	31*
COc1cccc(N2CCc3c(C)nc4ccc(Cl)cc4c32)c1	/	-2	/	22*	0	-4	-5	-6	30*
